The format of data set [1] is in vivo, human. As to conditions: for CL/F / Fe0‐12h (fraction excreted in urine) / Accumulation ratio (based on AUCτ): geometric mean (geometric CV%); for Tmax: human, plasma, oral, range.
The subject of data set [2] is Pro‐C3. Kind of data set: Serum PD biomarker Pro-C3. The format is in vivo, human. Conditions: MAD; statistically significant after a single dose but not after multiple doses. Summed up:
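Oral tablets b.i.d. for 14 days (morning only day 14), 25–200 mg, in healthy adults randomized 6:2 versus placebo. Morning doses followed ≥10 h fasting; other doses came ≥1 h after a meal. Serum drawn predose and 2, 4, 6, 12 h after day 1 morning dose, day 2/7 predose, and predose to 72 h after day 14 dose. Pro-C3 measured by validated ELISA; AUEC0‑12h computed.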

Data set [3] can be described thus: In vitro Caco-2 permeability. The format is in vitro ADME. Conditions: human.
The test system of data set [4] is CYP2C19, CYP2D6, CYP3A4, UGT2B4, and UGT2B7. Kind of data set: Inhibition of CYP and UGT enzymes. The class given is in vitro ADME. As to conditions: at therapeutic concentration ranges; data on file.
Where [5] appears, read: MAD day 1, single 100 mg tablet.
Where [6] appears, read: MAD day 1, single 200 mg tablet.
The mark [7] stands for this setting: MAD day 14, 50 mg tablet b.i.d.
The mark [8] stands for this setting: MAD day 14, 100 mg tablet b.i.d.
Where [9] appears, read: MAD day 14, 200 mg tablet b.i.d.

Where two headings read alike, the source gives them in different places.

Consider `O[C@H]1CCCN[C@@H]1CCCn1cnc2c(Cl)c(Cl)ccc21` [Bersiporocin], for which the “dose adjusted plasma exposure, CYP2D6 poor metabolizer compared to the median value in other phenotypes” value in data set [1] (MAD) is listed as “six‐ to nine‐fold higher”. Moreover, the CL/F is given as 175.57 (70.55) L/h in data set [1] (MAD day 1, single 25 mg tablet); 292.89 (26.44) L/h in data set [1] (MAD day 1, single 50 mg tablet); 261.98 (49.54) L/h in data set [1] (setting [5]); 266.78 (18.62) L/h in data set [1] (setting [6]). For the same compound, the “Fe0‐12h (fraction excreted in urine)” value in data set [1] (MAD day 1, single 25 mg tablet) is 6.23 (44.75) %; in data set [1] (MAD day 1, single 50 mg tablet) it was 6.09 (95.30) %; in data set [1] (setting [5]), 8.20 (27.21) %; in data set [1] (setting [6]) it was 8.44 (50.39) %; in data set [1] (setting [7]) it was 6.09 (95.30) %; in data set [1] (setting [8]), 8.20 (27.21) %. In addition, the “Fe0‐12h (fraction excreted in urine)” value in data set [1] (setting [9]) is given as 8.44 (50.39) %. In addition, the “Accumulation ratio (based on AUCτ)” value in data set [1] (MAD day 14, 25 mg tablet b.i.d.) is 1.94 (26.34); in data set [1] (setting [7]), 2.33 (31.42); in data set [1] (setting [8]) it was 1.88 (35.07); in data set [1] (setting [9]), 3.75 (36.01). In addition, the “increase of AUC” value in data set [1] (MAD, 100 to 200 mg dose group) is on record as “more than four‐folds”. The “dose dependence of plasma concentration” value in data set [1] (MAD, enteric coated tablet, after single and multiple doses) is reported as “dose‐proportional manner”. Moreover, the “time to steady‐state of plasma concentration” value in data set [1] (MAD, enteric coated tablet, first Helmert contrast with p > 0.05) came to 2 days. Also, the Tmax in data set [1] (median T max after a single dose, MAD, single dose) was in the range of 2.5 to 6 h; in data set [1] (median T max,ss, MAD, multiple doses) it was 2 to 6 h. For the same compound, in data set [2], the “mean AUEC0‐12h for serum Pro‐C3 compared to the placebo‐treated group” value was “lower”. The compound further registered a Papp in data set [3] of 7.67 ± 1.06 ×10⁻⁶ cm/s. Further, the “inhibition of CYP and UGT enzymes” value in data set [4] is recorded as “did not inhibit”.

In general, Tmax refers to the time from dosing to the highest level. One may read the Papp as a coefficient for how fast a substance crosses the barrier. Low readings indicate poor permeation, high ones ready permeation.

These data come from publication PMC10339703 (Clinical and Translational Science, 2023).
